In PMC4646424 (Journal of medicinal chemistry, 2015):
Like-named read-outs stand apart in the source and are kept apart here.

Key:
[1] = Particle formation by dynamic light scattering; format: physicochemical; details: for DLS detected (concentration at which particles were detected) / DLS particle radius: dynamic light scattering; for DLS particle radius: at the concentration detected
Summary of the method: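 Particle formation was measured by dynamic light scattering following an earlier published method, with each test compound in buffer both without and with 0.01% Triton X-100. Read-outs were scattering intensity and average particle radius. For selected compounds, critical aggregation concentration was found by tracking scattering intensity as concentration rose, using three independent experiments. Forming aggregator-type particles was a required criterion.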

AmpC β-lactamase = AmpC β-lactamase (Escherichia coli, UniProt P00811); assay: AmpC β-lactamase inhibition with and without Triton X-100; format: biochemical; details: for IC50: 1% DMSO
Chain of AmpC β-lactamase (P00811 20-377): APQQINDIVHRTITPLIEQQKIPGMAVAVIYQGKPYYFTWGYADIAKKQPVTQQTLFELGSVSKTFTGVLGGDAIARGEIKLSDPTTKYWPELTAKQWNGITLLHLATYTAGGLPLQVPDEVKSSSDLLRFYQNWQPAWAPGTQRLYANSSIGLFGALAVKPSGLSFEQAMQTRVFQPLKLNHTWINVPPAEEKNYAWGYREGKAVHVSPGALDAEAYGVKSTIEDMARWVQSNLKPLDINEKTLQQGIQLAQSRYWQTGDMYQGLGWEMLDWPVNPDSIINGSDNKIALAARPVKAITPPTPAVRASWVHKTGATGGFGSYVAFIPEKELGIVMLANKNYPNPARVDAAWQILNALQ
Summary of the method: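 AmpC β-lactamase activity was measured following an earlier published method, with final DMSO at 1% in all samples. Concentration-response curves were run with and without 0.01% Triton X-100. Where detergent fully reversed inhibition, only the highest inhibitor concentration was tested. Values are means of duplicate samples from two independent experiments. Detergent-sensitive inhibition with IC50 better than 100 µM was one criterion for classing a compound as an aggregator.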

[2] = target: monoamine oxygenase B (MAOB); details: read-out: Inhibition of MAOB; cited from earlier work
[3] = target: cholesterol ester transferase protein (CETP); details: read-out: Inhibition of CETP; cited from earlier work
[4] = cited from earlier work; for Known aggregator status: previously reported
[5] = read-out: AmpC IC50 no Triton, no Triton X-100
[6] = read-out: AmpC IC50 plus Triton, plus 0.01% Triton X-100

Row | Compound | DLS detected (concentration at which particles were detected) [1] [µM] | DLS particle radius [1] [nm] | IC50 (AmpC β-lactamase; [5]) [µM] | IC50 (AmpC β-lactamase; [6]) [µM] | further results
1 | Nc1sc2c(c1C(=O)c1ccc(Cl)cc1)CCCC2 [CHEMBL57997] | 21 | 270 | 12.7 | > 100 | 
2 | C=CCOC(=O)c1[nH]c2c(c1C)C(=O)CC(c1ccco1)C2 (stereo not shown) [CHEMBL1359872] | 10 | 405 | 10 | > 100 | 
3 | CCOC(=O)c1c(-c2ccc(C)o2)csc1NC(=O)CSc1ncn[nH]1 [CHEMBL1347854] | 10 | 115 | 29 | > 100 | 
4 | COc1ccc2c(=O)cc(-c3ccc(C)cc3)oc2c1 [CHEMBL17052] |  |  |  |  | Colloid formation by DLS ([1]; up to concentrations of at least 200 µM (Table 2)): does not form colloids; IC50 [2]: 11.3 µM
5 | CN(CCC#N)C(=O)c1cc2c(s1)-c1ccccc1SC2 [CHEMBL1565380] | 100 | 71 | 184 | > 400 | 
6 | Cc1ccccc1OCC(=O)Nc1ccc(-c2nc3cc(Cl)ccc3o2)cc1 [CHEMBL261275] | 4 | 2312 | 7 | > 100 | Effect of 0.01% Triton X-100 on β-lactamase inhibition (AmpC β-lactamase; addition of 0.01% Triton X-100): fully abrogated; IC50 [3]: 21 µM
7 | Cc1ccc(-c2noc(CN(C(=O)C(c3ccccc3)c3ccccc3)C(C)C)n2)cc1 [CHEMBL1304694] | 20 | 456 | 8 | > 100 | 
8 | COc1ccc(OC(C)C(=O)N(C)Cc2nc(-c3ccc(OC)cc3)no2)cc1 (stereo not shown) [CHEMBL1508601] | 100 | 62 | 235 | > 400 | 
9 | C[C@]12CC[C@@H]3c4ccc(O)cc4C[C@@H](CCCCCCCCC[S+]([O-])CCCC(F)(F)C(F)(F)F)[C@H]3[C@@H]1CC[C@@H]2O (stereo partly shown) [fulvestrant] |  |  |  |  | Known aggregator status [4]: strong aggregators
10 | Cc1cc(NS(=O)(=O)c2ccc(NC(=O)COc3c(C)cc(Br)cc3C)cc2)no1 [CHEMBL1333273] | 100 | 49 | 146 | > 400 | 
11 | CNC(=O)c1cc(Oc2ccc(NC(=O)Nc3ccc(Cl)c(C(F)(F)F)c3)cc2)ccn1 [sorafenib] |  |  |  |  | CAC (critical aggregation concentration) ([4]; in biochemical buffer and in cell culture): 3.5 µM; Known aggregator status [4]: strong aggregators
12 | CC(=O)c1c(O)c(C)c(O)c(Cc2c(O)c3c(c(C(=O)/C=C/c4ccccc4)c2O)OC(C)(C)C=C3)c1O [Rottlerin] |  |  |  |  | Known aggregator status [4]: known aggregator at micromolar concentrations
